Experimental data reported in ChEMBL document CHEMBL4145497, “Discovery of 2-aminothiazolyl berberine derivatives as effectively antibacterial agents toward clinically drug-resistant Gram-negative Acinetobacter baumanii” (Eur J Med Chem, 2018).
≈ marks a conversion by molar mass, not a printed value.

How the values were obtained:
Candida parapsilosis = test: Antifungal activity against Candida parapsilosis ATCC 22019 by CLSI two fold serial dilution method; type: functional; conditions: Lodderomyces parapsilosis
Escherichia coli [1] = test: Antibacterial activity against Escherichia coli DH52 after 18 to 24 hrs by CLSI two fold serial dilution method; type: functional
Candida albicans [2] = test: Antifungal activity against Candida albicans ATCC 76615 by CLSI two fold serial dilution method; type: functional
Micrococcus luteus = test: Antibacterial activity against Micrococcus luteus ATCC 4698 after 18 to 24 hrs by CLSI two fold serial dilution method; type: functional
Saccharomyces cerevisiae = test: Antifungal activity against Saccharomyces cerevisiae ATCC 9763 by CLSI two fold serial dilution method; type: functional
Pseudomonas aeruginosa [3] = test: Antibacterial activity against Pseudomonas aeruginosa ATCC 27853 after 18 to 24 hrs by CLSI two fold serial dilution method; type: functional
Aspergillus flavus = test: Antifungal activity against Aspergillus flavus ATCC 204304 by CLSI two fold serial dilution method; type: functional
[4] = Aqueous solubility of the compound in phosphate buffer at pH 7.4 after 3 hrs by UV detection assay; type: physicochemical
In short: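 Water solubility measured at physiological pH, with berberine as the control.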

Staphylococcus aureus [5] = test: Antibacterial activity against Staphylococcus aureus ATCC 25923 after 18 to 24 hrs by CLSI two fold serial dilution method; type: functional
Cyberlindnera jadinii = test: Antifungal activity against Candida utilis ATCC 9950 by CLSI two fold serial dilution method; type: functional; conditions: Williopsis jadinii
Pichia norvegensis = test: Antifungal activity against Candida mycoderma ATCC 96918 by CLSI two fold serial dilution method; type: functional
Bacillus subtilis = test: Antibacterial activity against Bacillus subtilis ATCC 21216 after 18 to 24 hrs by CLSI two fold serial dilution method; type: functional
Candida tropicalis = test: Antifungal activity against drug-resistant Candida tropicalis by CLSI two fold serial dilution method; type: functional
Acinetobacter baumannii = test: Antibacterial activity against drug-resistant Acinetobacter baumannii after 18 to 24 hrs by CLSI two fold serial dilution method; type: functional
Candida albicans [6] = test: Antifungal activity against drug-resistant Candida albicans by CLSI two fold serial dilution method; type: functional
Escherichia coli [7] = test: Antibacterial activity against drug-resistant Escherichia coli after 18 to 24 hrs by CLSI two fold serial dilution method; type: functional
Klebsiella pneumoniae = test: Antibacterial activity against drug-resistant Klebsiella pneumoniae after 18 to 24 hrs by CLSI two fold serial dilution method; type: functional
Aspergillus fumigatus = test: Antifungal activity against drug-resistant Aspergillus fumigatus by CLSI two fold serial dilution method; type: functional
Staphylococcus aureus [8] = test: Antibacterial activity against methicillin-resistant Staphylococcus aureus N315 after 18 to 24 hrs by CLSI two fold serial dilution method; type: functional
Enterococcus faecalis = test: Antibacterial activity against drug-resistant Enterococcus faecalis after 18 to 24 hrs by CLSI two fold serial dilution method; type: functional
Pseudomonas aeruginosa [9] = test: Antibacterial activity against drug-resistant Pseudomonas aeruginosa after 18 to 24 hrs by CLSI two fold serial dilution method; type: functional

Row | SMILES | MIC (Candida parapsilosis) [µM] | MIC (Escherichia coli [1]) [µM] | MIC (Candida albicans [2]) [µM] | MIC (Micrococcus luteus) [µM] | MIC (Saccharomyces cerevisiae) [µM] | MIC (Pseudomonas aeruginosa [3]) [µM] | MIC (Aspergillus flavus) [µM] | MIC (Staphylococcus aureus [5]) [µM] | MIC (Cyberlindnera jadinii) [µM] | MIC (Pichia norvegensis) [µM] | MIC (Bacillus subtilis) [µM] | MIC (Candida tropicalis) [µM] | MIC (Acinetobacter baumannii) [µM] | MIC (Candida albicans [6]) [µM] | MIC (Escherichia coli [7]) [µM] | MIC (Klebsiella pneumoniae) [µM] | MIC (Aspergillus fumigatus) [µM] | MIC (Staphylococcus aureus [8]) [µM] | MIC (Enterococcus faecalis) [µM] | MIC (Pseudomonas aeruginosa [9]) [µM] | further results
1 | COc1cc(/C=N/Nc2nccs2)c2c(c1OCc1cccc(Cl)c1)CN1CCc3cc4c(cc3C1C2)OCO4 (configuration not stated) | 60 (≈ 34.5 µg/mL) | 890 (≈ 512 µg/mL) | 450 (≈ 259 µg/mL) | 220 (≈ 127 µg/mL) | 890 (≈ 512 µg/mL) | 220 (≈ 127 µg/mL) | 450 (≈ 259 µg/mL) | 220 (≈ 127 µg/mL) | 450 (≈ 259 µg/mL) | 220 (≈ 127 µg/mL) | 110 (≈ 63.3 µg/mL) |  |  |  |  |  |  |  |  |  | solubility at 3 h [4]: 374 to 3190 µg/mL (≈ 0.65 to 5.55 mM)
2 | COc1cc(/C=N/NC(N)=S)c2c(c1OCc1ccc([N+](=O)[O-])cc1)CN1CCc3cc4c(cc3C1C2)OCO4 (configuration not stated) | 110 (≈ 61.8 µg/mL) | 110 (≈ 61.8 µg/mL) | 230 (≈ 129 µg/mL) | 110 (≈ 61.8 µg/mL) | 460 (≈ 258 µg/mL) | 230 (≈ 129 µg/mL) | 460 (≈ 258 µg/mL) | 230 (≈ 129 µg/mL) | 460 (≈ 258 µg/mL) | 230 (≈ 129 µg/mL) | 460 (≈ 258 µg/mL) | 460 (≈ 258 µg/mL) | 460 (≈ 258 µg/mL) | 230 (≈ 129 µg/mL) | 110 (≈ 61.8 µg/mL) | 460 (≈ 258 µg/mL) | 460 (≈ 258 µg/mL) | 230 (≈ 129 µg/mL) | 230 (≈ 129 µg/mL) | 230 (≈ 129 µg/mL) | 
3 | COc1cc(/C=N/NC(N)=S)c2c(c1OCc1ccccc1)CN1CCc3cc4c(cc3C1C2)OCO4 (configuration not stated) | 30 (≈ 15.5 µg/mL) | 250 (≈ 129 µg/mL) | 250 (≈ 129 µg/mL) | 250 (≈ 129 µg/mL) | 250 (≈ 129 µg/mL) | 250 (≈ 129 µg/mL) | 250 (≈ 129 µg/mL) | 120 (≈ 62 µg/mL) | 250 (≈ 129 µg/mL) | 500 (≈ 258 µg/mL) | 250 (≈ 129 µg/mL) | 250 (≈ 129 µg/mL) | 120 (≈ 62 µg/mL) | 250 (≈ 129 µg/mL) | 250 (≈ 129 µg/mL) | 500 (≈ 258 µg/mL) | 60 (≈ 31 µg/mL) | 120 (≈ 62 µg/mL) | 250 (≈ 129 µg/mL) | 250 (≈ 129 µg/mL) | 
4 | C#CCOc1c(OC)cc(/C=N/NC(N)=S)c2c1CN1CCc3cc4c(cc3C1C2)OCO4 (configuration not stated) | 280 (≈ 130 µg/mL) | 140 (≈ 65 µg/mL) | 140 (≈ 65 µg/mL) | 280 (≈ 130 µg/mL) | 280 (≈ 130 µg/mL) | 550 (≈ 256 µg/mL) | 550 (≈ 256 µg/mL) | 70 (≈ 32.5 µg/mL) | 280 (≈ 130 µg/mL) | 1100 (≈ 511 µg/mL) | 550 (≈ 256 µg/mL) | 140 (≈ 65 µg/mL) | 4 (≈ 1.86 µg/mL) | 140 (≈ 65 µg/mL) | 140 (≈ 65 µg/mL) | 140 (≈ 65 µg/mL) | 20 (≈ 9.29 µg/mL) | 30 (≈ 13.9 µg/mL) | 550 (≈ 256 µg/mL) | 550 (≈ 256 µg/mL) | 
5 | COc1cc(/C=N/NC(N)=S)c2c(c1OCc1cccc(Cl)c1)CN1CCc3cc4c(cc3C1C2)OCO4 (configuration not stated) | 120 (≈ 66.1 µg/mL) | 230 (≈ 127 µg/mL) | 230 (≈ 127 µg/mL) | 470 (≈ 259 µg/mL) | 230 (≈ 127 µg/mL) | 230 (≈ 127 µg/mL) | 230 (≈ 127 µg/mL) | 60 (≈ 33.1 µg/mL) | 470 (≈ 259 µg/mL) | 120 (≈ 66.1 µg/mL) | 120 (≈ 66.1 µg/mL) | 230 (≈ 127 µg/mL) | 120 (≈ 66.1 µg/mL) | 470 (≈ 259 µg/mL) | 470 (≈ 259 µg/mL) | 120 (≈ 66.1 µg/mL) | 120 (≈ 66.1 µg/mL) | 120 (≈ 66.1 µg/mL) | 230 (≈ 127 µg/mL) | 470 (≈ 259 µg/mL) | 
6 | C=CCOc1c(OC)cc(/C=N/NC(N)=S)c2c1CN1CCc3cc4c(cc3C1C2)OCO4 (configuration not stated) | 30 (≈ 14 µg/mL) | 140 (≈ 65.3 µg/mL) | 140 (≈ 65.3 µg/mL) | 270 (≈ 126 µg/mL) | 550 (≈ 257 µg/mL) | 140 (≈ 65.3 µg/mL) | 270 (≈ 126 µg/mL) | 70 (≈ 32.7 µg/mL) | 270 (≈ 126 µg/mL) | 270 (≈ 126 µg/mL) | 270 (≈ 126 µg/mL) | 70 (≈ 32.7 µg/mL) | 70 (≈ 32.7 µg/mL) | 140 (≈ 65.3 µg/mL) | 140 (≈ 65.3 µg/mL) | 550 (≈ 257 µg/mL) | 70 (≈ 32.7 µg/mL) | 70 (≈ 32.7 µg/mL) | 140 (≈ 65.3 µg/mL) | 140 (≈ 65.3 µg/mL) | 
7 | CCCCCCCCCCCCOc1c(OC)cc(/C=N/NC(N)=S)c2c1CN1CCc3cc4c(cc3C1C2)OCO4 (configuration not stated) | 220 (≈ 131 µg/mL) | 110 (≈ 65.4 µg/mL) | 110 (≈ 65.4 µg/mL) | 110 (≈ 65.4 µg/mL) | 220 (≈ 131 µg/mL) | 110 (≈ 65.4 µg/mL) | 430 (≈ 256 µg/mL) | 110 (≈ 65.4 µg/mL) | 430 (≈ 256 µg/mL) | 220 (≈ 131 µg/mL) | 430 (≈ 256 µg/mL) | 50 (≈ 29.7 µg/mL) | 7 (≈ 4.16 µg/mL) | 110 (≈ 65.4 µg/mL) | 110 (≈ 65.4 µg/mL) | 430 (≈ 256 µg/mL) | 7 (≈ 4.16 µg/mL) | 110 (≈ 65.4 µg/mL) | 220 (≈ 131 µg/mL) | 110 (≈ 65.4 µg/mL) | 
